From ChEMBL document CHEMBL1127367, “Antiproliferative properties of polyamine analogues: a structure-activity study” (J Med Chem, 1994)

Key:
L1210 [1] = test: Compound level in L1210 cells after 48 hours of incubation at initial concentration of 500 uM is expressed as nmol/10e6 cells; format: functional, Mus musculus; design: unit: nmol/10^6 cells
L1210 [2] = test: Compound was evaluated for its impact on spermine levels after 48 hr at concentration 500 uM; format: functional, Mus musculus
L1210 [3] = test: Compound was evaluated for its impact on spermidine levels after 48 hr at concentration 100 uM; format: functional, Mus musculus
L1210 [4] = test: Compound was evaluated for its impact on spermidine levels after 48 hr at concentration 500 uM; format: functional, Mus musculus
L1210 [5] = test: Compound was evaluated for its impact on spermine levels after 48 hr at concentration 100 uM; format: functional, Mus musculus
L1210 [6] = test: Compound was evaluated for its impact on putrescine (Put) levels after 48 hr at concentration 500 uM; format: functional, Mus musculus
L1210 [7] = test: Inhibition of radiolabeled spermidine uptake into L1210 cells in vitro.; format: functional, cell-based, Mus musculus
L1210 [8] = test: Compound level in L1210 cells after 48 hours of incubation at initial concentration of 100 uM is expressed as nmol/10e6 cells; format: functional, Mus musculus; design: unit: nmol/10^6 cells
L1210 [9] = test: Compound was evaluated for its impact on putrescine (Put) levels after 48 hr at concentration 100 uM; format: functional, Mus musculus
L1210 [10] = test: In vitro inhibition of L1210 growth after 48 hours.; format: functional, cell-based; conditions: Mus musculus, L1210, 48 h
Method in brief: (§1)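 Log-phase L1210 cultures (0.5–1.0 × 10^5 cells/mL) treated with analogue diluted in sterile water and filter-sterilized. After 48 h, cells were reseeded and grown a further 48 h for the 96 h point. Cells counted by Coulter counter. % growth = (treated − inoculum)/(untreated − inoculum) × 100.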

L1210 [11] = test: In vitro inhibition of L1210 growth after 96 hours.; format: functional, cell-based; conditions: Mus musculus, L1210, 96 h; method in brief: as §1
[12] = molecular target: T1, Ornithine decarboxylase (Mus musculus) (UniProt P00860); test: Inhibition of ornithine decarboxylase (ODC) activity; format: functional; design: concentration or dose not given beside the values
T1 sequence (whole entry): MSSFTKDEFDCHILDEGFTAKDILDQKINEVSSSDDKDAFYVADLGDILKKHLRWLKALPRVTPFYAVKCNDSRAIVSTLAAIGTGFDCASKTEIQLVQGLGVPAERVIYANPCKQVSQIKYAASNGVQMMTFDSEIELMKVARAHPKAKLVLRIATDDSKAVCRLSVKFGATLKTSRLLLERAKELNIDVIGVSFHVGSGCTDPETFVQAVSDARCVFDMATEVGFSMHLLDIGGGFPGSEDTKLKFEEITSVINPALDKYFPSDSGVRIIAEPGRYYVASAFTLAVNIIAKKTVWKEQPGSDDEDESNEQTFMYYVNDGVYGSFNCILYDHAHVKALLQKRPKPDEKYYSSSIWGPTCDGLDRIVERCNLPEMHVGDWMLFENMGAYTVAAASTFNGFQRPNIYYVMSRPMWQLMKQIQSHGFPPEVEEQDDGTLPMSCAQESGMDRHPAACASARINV

[13] = molecular target: T2, S-adenosylmethionine decarboxylase proenzyme 1 (Mus musculus) (UniProt P0DMN7); test: Inhibition of S-Adenosyl-methionine decarboxylase (AdoMetDC) activity; format: functional; design: concentration or dose not given beside the values
T2 sequence (whole entry): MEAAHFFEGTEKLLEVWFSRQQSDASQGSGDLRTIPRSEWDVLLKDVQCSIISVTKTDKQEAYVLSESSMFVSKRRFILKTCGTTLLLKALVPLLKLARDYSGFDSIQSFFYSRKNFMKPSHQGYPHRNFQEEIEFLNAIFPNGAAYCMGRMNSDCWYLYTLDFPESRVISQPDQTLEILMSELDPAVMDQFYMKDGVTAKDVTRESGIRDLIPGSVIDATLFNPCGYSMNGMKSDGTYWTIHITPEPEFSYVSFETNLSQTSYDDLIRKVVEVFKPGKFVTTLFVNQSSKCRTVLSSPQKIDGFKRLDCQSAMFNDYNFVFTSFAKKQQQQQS

[14] = molecular target: Spermidine/spermine N(1)-acetyltransferase (SAT) (Mus musculus) (UniProt Q6P8J2+P48026); test: […] spermidine/spermine N1-Acetyltransferase (SSAT) activity; format: functional; design: concentration or dose not given beside the values
Spermidine/spermine N(1)-acetyltransferase (SAT) (Mus musculus), sequence (P48026 whole entry, looked up): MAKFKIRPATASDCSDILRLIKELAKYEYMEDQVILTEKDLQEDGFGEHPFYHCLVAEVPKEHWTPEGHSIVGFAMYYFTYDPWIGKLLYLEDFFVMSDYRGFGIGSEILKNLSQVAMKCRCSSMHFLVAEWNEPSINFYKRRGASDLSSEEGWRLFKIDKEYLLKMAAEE
Spermidine/spermine N(1)-acetyltransferase (SAT) (Mus musculus), sequence (Q6P8J2 whole entry, looked up): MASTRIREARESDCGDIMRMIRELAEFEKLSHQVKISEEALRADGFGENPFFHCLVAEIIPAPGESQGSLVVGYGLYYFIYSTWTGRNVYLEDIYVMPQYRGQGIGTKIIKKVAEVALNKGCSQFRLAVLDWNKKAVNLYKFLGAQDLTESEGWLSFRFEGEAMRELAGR

L1210 [15] = test: Compound was evaluated for its impact on spermine […] levels after 48 hr at concentration 500 uM; format: functional, Mus musculus
Method in brief: (§2)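 L1210 suspension cultures were grown in RPMI-1640 with 10% NuSerum, 2% HEPES-MOPS and 1 mM aminoguanidine (37 °C, 5% CO2). Log-phase cells were treated for 48 h, then washed twice in cold RPMI-1640 and pelleted. Pellets were extracted with 0.6 N perchloric acid, and supernatants were held at −20 °C until HPLC. Polyamine levels are given as % of untreated controls.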

L1210 [16] = test: Compound was evaluated for its impact on spermine […] levels after 48 hr at concentration 100 uM; format: functional, Mus musculus; method in brief: as §2
L1210 [17] = test: Compound level in L1210 cells after 48 hours of incubation at initial concentration of 3 uM is expressed as nmol/10e6 cells; format: functional, Mus musculus
Method in brief: (§3)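 Murine L1210 leukemia cells were kept in logarithmic growth as a suspension in RPMI-1640 with 10% NuSerum, 2% HEPES-MOPS buffer and 1 mM aminoguanidine, at 37 °C under 5% CO2. Log-phase cells were exposed to the analogue for 48 h. Intracellular analogue content is reported per 10^6 cells.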

L1210 [18] = test: Compound was evaluated for its impact on spermidine levels after 48 hr at concentration 15 uM; format: functional, Mus musculus; method in brief: as §2
L1210 [19] = test: Compound was evaluated for its impact on spermine levels after 48 hr at concentration 15 uM; format: functional, Mus musculus
Method in brief: (§4)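 Murine L1210 leukemia cells in log-phase suspension (RPMI-1640, 10% NuSerum, 2% HEPES-MOPS, 1 mM aminoguanidine, 37 °C, 5% CO2) exposed to analogue for 48 h. Cells washed twice in cold RPMI-1640, extracted with 0.6 N perchloric acid, and polyamines quantified by HPLC. Spermine is reported as % of untreated control.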

L1210 [20] = test: Compound was evaluated for its impact on spermine levels after 48 hr at concentration 3 uM; format: functional, Mus musculus; method in brief: as §4
L1210 [21] = test: Compound level in L1210 cells after 48 hours of incubation at initial concentration of 15 uM is expressed as nmol/10e6 cells; format: functional, Mus musculus; method in brief: as §3
L1210 [22] = test: Compound was evaluated for its impact on putrescine (Put) levels after 48 hr at concentration 15 uM; format: functional, Mus musculus; method in brief: as §2
L1210 [23] = test: Compound was evaluated for its impact on putrescine (Put) levels after 48 hr at concentration 3 uM; format: functional, Mus musculus; method in brief: as §2
L1210 [24] = test: Compound was evaluated for its impact on spermidine levels after 48 hr at concentration 3 uM; format: functional, Mus musculus; method in brief: as §2
L1210 [25] = test: Compound level in L1210 cells after 48 hours of incubation at initial concentration of 30 uM is expressed as nmol/10e6 cells; format: functional, Mus musculus; method in brief: as §3
L1210 [26] = test: Compound was evaluated for its impact on spermine levels after 48 hr at concentration 30 uM; format: functional, Mus musculus; method in brief: as §4
L1210 [27] = test: Compound was evaluated for its impact on spermidine levels after 48 hr at concentration 150 uM; format: functional, Mus musculus; method in brief: as §2
L1210 [28] = test: Compound was evaluated for its impact on spermidine levels after 48 hr at concentration 30 uM; format: functional, Mus musculus; method in brief: as §2
L1210 [29] = test: Compound was evaluated for its impact on spermine levels after 48 hr at concentration 150 uM; format: functional, Mus musculus; method in brief: as §4
L1210 [30] = test: Compound was evaluated for its impact on putrescine (Put) levels after 48 hr at concentration 30 uM; format: functional, Mus musculus; method in brief: as §2
L1210 [31] = test: Compound level in L1210 cells after 48 hours of incubation at initial concentration of 150 uM is expressed as nmol/10e6 cells; format: functional, Mus musculus; method in brief: as §3
L1210 [32] = test: Compound was evaluated for its impact on putrescine (Put) levels after 48 hr at concentration 150 uM; format: functional, Mus musculus; method in brief: as §2

SMILES	Activity (L1210 [1])	Polyamine (L1210 [2])	Polyamine (L1210 [3])	Polyamine (L1210 [4])	Polyamine (L1210 [5])	Polyamine (L1210 [6])	Ki (L1210 [7])	Activity (L1210 [8])	Polyamine (L1210 [9])	IC50 (L1210 [10])	IC50 (L1210 [11])	Activity [12]	Activity [13]	Activity [14]	other results
CNCCCNCCCNCCCNC	1.84	27%	5%	3%	36%	0%	5600 nM	2.14	0%	> 100000 nM	2500 nM	6%	49%	200%	–
CNCCCNCCCCNCCCNC	1.24	–	0%	0%	21%	0%	1100 nM	1.26	0%	> 100000 nM	–	3%	40%	300%	Polyamine (L1210 [15]): 24%
CC(C)NCCCNCCCNCCCNC(C)C	–	53%	26%	12%	–	0%	40000 nM	–	10%	> 100000 nM	1200 nM	100%	100%	180%	Polyamine (L1210 [16]): 64%
CCCNCCCNCCCCNCCCNCCC	–	–	–	–	–	–	2300 nM	–	–	–	–	52%	72%	500%	Activity (L1210 [17]): 1.12; Polyamine (L1210 [18]): 9%; Polyamine (L1210 [19]): 43%; Polyamine (L1210 [20]): 64%; Activity (L1210 [21]): 1.09; Polyamine (L1210 [22]): 0%; Polyamine (L1210 [23]): 0%; Polyamine (L1210 [24]): 18%
CCNCCCNCCCCNCCCNCC [BIS(ETHYL)SPERMINE]	–	–	–	–	–	–	1600 nM	–	–	30000 nM	180 nM	3%	28%	460%	Activity (L1210 [25]): 0.4; Polyamine (L1210 [26]): 12%; Polyamine (L1210 [27]): 0%; Polyamine (L1210 [28]): 0%; Polyamine (L1210 [29]): 14%; Polyamine (L1210 [30]): 0%; Activity (L1210 [31]): 1.13; Polyamine (L1210 [32]): 0%
